Test results as given in PMC5432128 (Environment international, 2017).
In brackets after ≈: the same amount, converted by molar mass. Several values for one entry are separate records, joined by “and”; a condition that tells them apart may be missing. Equal values may be shown once. Read-outs that look alike come from different tables or passages of the source.

Columns and labels:
[1] = cited from earlier work; for recovery of radioactivity in the urine: rats, ref Powles et al. 1992
[2] = test system: second instar larvae of S. frugiperda; assay: Insect bioassay, diet surface contamination method; type: in vivo; conditions: for mortality / insecticidal activity: 2nd instar larvae, doses as high as 100 μg/mL (24-fold higher than fipronil LC50)
α1β3γ2L GABAA receptors = α1β3γ2L GABAA receptors (Homo sapiens, UniProt P14867+P18507+P28472); type: cell-based; conditions: for EC50: 25 μM GABA, -80 mV
LC-MS/MS Method 1 = type: in vivo, rat; conditions: for concentration at 2 weeks: Conc sulfone, LOQ 1.5 ng/mL
In short: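 Rats received fipronil in diet at 5 or 10 mg/kg daily, for 14 days or one day. Urine was hydrolysed overnight at 37°C with β-glucuronidase/sulfatase in methanol/ammonium acetate pH 5.5. Urine (40 μL) was spiked with CUDA internal standard and centrifugally filtered at 20,000 g. Analysis used UPLC on C18 at 40°C with a water/acetonitrile 0.1% acetic acid gradient at 0.4 mL/min and […] ESI tandem MS.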

LC/MS/MS Method 2 = type: in vivo; conditions: EPA group, this study; for Conc sulfone, LOQ 10 ng/mL: rat urine; for concentration at 2 weeks: rat, urine, oral, Conc sulfone, LOQ 10 ng/mL
In short: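 Urine came from fipronil-treated rats dosed at 5 or 10 mg/kg, single or repeated daily. Urine (100 μL) was precipitated with cold acetonitrile and centrifuged at 12,500 ×g for 8 min. Supernatant was mixed 1:1 with 10 mM ammonium acetate. HPLC used a C18 column at 30°C with 0.2 mM ammonium acetate methanol/acetonitrile phases, a 50–90% B gradient and flow of 0.4 rising to 0.75 mL/min, then MS/MS.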

[3] = urine of fipronil-treated rats; ref McMahen et al. 2015; cited from earlier work
[4] = in certain conditions; ref Gunasekara et al. 2007; cited from earlier work
mice = conditions: 4.5 mg/kg body weight (bw)/day for 13 weeks; ref Hamernik 1998; cited from earlier work
rats = conditions: in particular females; low doses (3.4 mg/kg bw); ref Hamernik 1998; cited from earlier work
dogs = conditions: diet, up to 3 mg/kg bw/day; ref Hamernik 1998; Woodward 2012; cited from earlier work
[5] = test system: polyclonal antibodies 2265; assay: Fipronil immunoassay cross-reactivity, serum 2265; type: binding; conditions: serum 2265, n=5; relative to fipronil
[6] = test system: polyclonal antibodies 2268; assay: Fipronil immunoassay cross-reactivity, serum 2268; type: binding; conditions: serum 2268, n=4; relative to fipronil
[7] = inhibitory effective concentration (EC50) on GABA-induced Cl- currents, pre-application at least 3 min, mean ± S.D.

Sequence of α1β3γ2L GABAA receptors (P14867 28-456): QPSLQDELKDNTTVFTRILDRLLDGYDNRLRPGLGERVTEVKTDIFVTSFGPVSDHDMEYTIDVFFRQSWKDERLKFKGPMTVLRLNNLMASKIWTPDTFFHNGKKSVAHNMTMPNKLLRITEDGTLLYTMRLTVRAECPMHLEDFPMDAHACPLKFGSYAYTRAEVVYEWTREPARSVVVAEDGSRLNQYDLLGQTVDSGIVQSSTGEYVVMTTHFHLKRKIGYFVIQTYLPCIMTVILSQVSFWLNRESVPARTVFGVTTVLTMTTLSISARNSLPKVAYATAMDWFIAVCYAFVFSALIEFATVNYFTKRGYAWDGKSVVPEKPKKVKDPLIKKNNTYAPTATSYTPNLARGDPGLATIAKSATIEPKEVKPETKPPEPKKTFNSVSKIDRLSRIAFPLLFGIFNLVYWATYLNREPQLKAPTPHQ
Sequence of α1β3γ2L GABAA receptors (P28472 26-473): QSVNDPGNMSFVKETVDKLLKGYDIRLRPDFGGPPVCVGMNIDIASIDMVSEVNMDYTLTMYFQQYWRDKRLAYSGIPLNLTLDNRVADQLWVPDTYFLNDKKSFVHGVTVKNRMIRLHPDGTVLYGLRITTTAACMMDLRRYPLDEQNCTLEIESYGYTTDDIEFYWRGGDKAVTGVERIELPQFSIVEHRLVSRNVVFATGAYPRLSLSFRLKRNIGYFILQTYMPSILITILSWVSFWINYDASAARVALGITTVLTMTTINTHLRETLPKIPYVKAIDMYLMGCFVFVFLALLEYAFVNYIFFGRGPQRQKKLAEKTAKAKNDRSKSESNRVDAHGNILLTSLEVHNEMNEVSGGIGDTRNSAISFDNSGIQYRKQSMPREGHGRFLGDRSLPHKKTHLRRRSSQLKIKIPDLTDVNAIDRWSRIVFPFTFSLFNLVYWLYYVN
Sequence of α1β3γ2L GABAA receptors (P18507 40-475): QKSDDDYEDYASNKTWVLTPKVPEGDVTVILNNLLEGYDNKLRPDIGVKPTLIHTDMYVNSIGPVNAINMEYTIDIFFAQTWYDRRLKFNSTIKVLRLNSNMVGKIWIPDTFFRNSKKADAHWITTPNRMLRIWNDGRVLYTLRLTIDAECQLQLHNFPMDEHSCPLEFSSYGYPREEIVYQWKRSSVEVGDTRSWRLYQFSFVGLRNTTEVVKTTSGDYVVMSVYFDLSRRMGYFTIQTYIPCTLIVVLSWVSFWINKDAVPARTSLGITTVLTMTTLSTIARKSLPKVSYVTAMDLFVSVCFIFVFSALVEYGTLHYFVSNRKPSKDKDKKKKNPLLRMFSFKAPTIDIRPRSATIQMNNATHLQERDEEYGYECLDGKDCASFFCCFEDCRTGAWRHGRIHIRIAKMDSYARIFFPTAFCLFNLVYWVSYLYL

## N#Cc1nn(-c2c(Cl)cc(C(F)(F)F)cc2Cl)c(N)c1[S+]([O-])C(F)(F)F (stereo not drawn) [^14C-fipronil]
[1]; repeated dosing over 14 days
  recovery of radioactivity in the urine: 14–16%
[1]; single dose at 4 mg/kg
  recovery of radioactivity in the urine: 5.6%
[1]; single high dose (150 mg/kg)
  recovery of radioactivity in the urine: 22–30%

## COC(=N)c1cc(N)n(-c2c(Cl)cc(C(F)(F)F)cc2Cl)n1 [fipronil desulfinyl imidate, methyl 5-amino-1-(2,6-dichloro-4-(trifluoromethyl)phenyl)-1H-pyrazole-3-carbimidate]
[2]
  mortality / insecticidal activity: did not show any mortality
[2]; listed as imidate derivative
  mortality / insecticidal activity: did not show any insecticidal activity
α1β3γ2L GABAA receptors
  activity on GABAA α1β3γ2L receptor currents (in words): approximately as potent to fipronil
α1β3γ2L GABAA receptors; [7]
  EC50: 2.78 nM and 2.8 nM

## N#Cc1nn(-c2c(Cl)cc(C(F)(F)F)cc2Cl)c(N)c1S(=O)(=O)C(F)(F)F [fipronil sulfone]
LC-MS/MS Method 1; rat urine, fipronil 5 mg/kg repeated, Method 1
  Conc sulfone, LOQ 1.5 ng/mL: 14 ng/mL
LC-MS/MS Method 1; rat urine, fipronil 5 mg/kg repeated, Method 1, listed as sulfone
  Conc sulfone, LOQ 1.5 ng/mL: 17 ng/mL and 14 ng/mL
LC-MS/MS Method 1; rat urine, samples 42, 81 and 82
  detection in urine samples: detected only in samples obtained from animals treated with fipronil repeatedly
LC-MS/MS Method 1; rat, urine, oral, 5 mg/kg, rat urine, fipronil 5 mg/kg repeated, Method 1
  concentration at 2 weeks: 17 ng/mL
LC-MS/MS Method 1; rat, urine, oral, 10 mg/kg, rat urine, fipronil 10 mg/kg repeated, Method 1
  concentration at 2 weeks: 19 ng/mL
LC-MS/MS Method 1; rats treated with fipronil, over all dose groups (abstract)
  concentration in urine samples: around 20 ng/mL
LC/MS/MS Method 2; fipronil 5 mg/kg repeated
  Conc sulfone, LOQ 10 ng/mL: 24 ng/mL
LC/MS/MS Method 2; fipronil 5 mg/kg single
  Conc sulfone, LOQ 10 ng/mL: < 10 ng/mL
LC/MS/MS Method 2; fipronil 10 mg/kg single
  Conc sulfone, LOQ 10 ng/mL: < 10 ng/mL
LC/MS/MS Method 2; 5 mg/kg, fipronil 5 mg/kg repeated
  concentration at 2 weeks: 26 ng/mL
LC/MS/MS Method 2; 10 mg/kg, fipronil 10 mg/kg repeated
  concentration at 2 weeks: 23 ng/mL
[1]; deconjugated and original rat urine, ref Powles et al. (1992)
  share among urinary metabolites: minor constituent

## N#Cc1nn(-c2c(Cl)cc(C(F)(F)F)cc2Cl)c(N)c1[S+]([O-])C(F)(F)F (stereo not drawn) [fipronil]
[2]; Spodoptera frugiperda
  LC50: 4.1 µg/mL (≈ 9.38 µM)
[2]; Spodoptera frugiperda, 12 h
  mortality at 100 µg/mL: 100%
[2]; Spodoptera frugiperda, 48 h
  mortality at 50 µg/mL: 100%
α1β3γ2L GABAA receptors; [7]
  EC50: 1.15 nM and 1.2 nM
[3]
  free fipronil in urine samples: no detectable amount
[4]
  half-life (t1/2) in the environment: over 100 days
mice
  bodyweight gain: reduced bodyweight gains
rats
  liver weight: significant increase in liver weight
dogs
  other signs of toxicity observed: convulsions, head nodding and muscles twitching
  weight gain and neurological effects: did not experience abnormal weight gain or severe neurological effects

## N#Cc1nn(-c2c(Cl)cc(C(F)(F)F)cc2Cl)c(N)c1O [hydroxy-fipronil, 5-Amino-1-(2,6-dichloro-4-(trifluoromethyl)phenyl)-4-hydroxy-1H-pyrazole-3-carbonitrile]
LC-MS/MS Method 1; rat urine, fipronil 5 mg/kg single, Method 1, listed as FipOH
  Conc FipOH, LOQ 0.4 ng/mL: 23 ng/mL and 24 ng/mL
LC-MS/MS Method 1; rat urine, fipronil 10 mg/kg single, Method 1
  Conc FipOH, LOQ 0.4 ng/mL: 14 ng/mL
LC-MS/MS Method 1; rat urine, same doses 5 or 10 mg/kg
  difference in metabolite concentration, two weeks treatment vs single treatment: 80 to 700 times
LC-MS/MS Method 1; rat urine, β-glucuronidase/sulfatase, table S4
  concentration detected in the samples before and after enzymatic hydrolysis: did not change significantly
LC-MS/MS Method 1; rat, urine, oral, 10 mg/kg, Conc FipOH, LOQ 0.4 ng/mL, rat urine, fipronil 10 mg/kg repeated (14 days), Method 1
  concentration at 14 days: 10200 ng/mL
LC-MS/MS Method 1; rats, single fipronil dose of 5 or 10 mg/kg
  concentration in the urine: about 20 ng/mL
[2]
  mortality / insecticidal activity: did not show any mortality
α1β3γ2L GABAA receptors
  activity on GABAA α1β3γ2L receptor currents (in words): did not have a significant inhibitory effect
α1β3γ2L GABAA receptors; inhibitory EC50 on GABA-induced Cl- currents
  EC50: ~1000 nM
α1β3γ2L GABAA receptors; [7]
  EC50: 1000 ± 341 nM
α1β3γ2L GABAA receptors; relative to fipronil and fipronil desulfinyl imidate
  fold higher concentrations to elicit similar current inhibition: ≤ 1000 fold
[5]
  Cross-reactivity (CR): 3.2%
[6]
  Cross-reactivity (CR): 0.7%
